Converted amounts (≈) assume the structure as drawn. Values belong to the compound of their own block, whether it stands above or below them. The source made the active and inactive calls. The calls are words filed in the database; no cut-off is given here.
Key:
[1] = Chemical stability of the compound; type: physicochemical
[2] = Distribution coefficient between octanol and sodium phosphate buffer, logD of the compound in pH 7.4 buffer by LC-MS/MS-based shake flask method
CYP450 = CYP450 (Homo sapiens, UniProt P04798+P05177+P05181+P08684+P10632+P10635+P11509+P11712+P13584+P20813+P20815+P20853+P24462+P24903+P33260+P33261+P51589+P78329+P98187+Q02928+Q08477+Q16678+Q16696+Q5TCH4+Q6VVX0+Q7Z449+Q8TAV3+Q96SQ9+Q9HB55); assay: Inhibition of CYP450 assessed as maximum reduction in metabolite formation using coumarin based substrate by fluorescence assay; type: ADME, protein assay; settings: probe coumarin based substrate
[3] = target: Prostaglandin G/H synthase 2 (Homo sapiens, UniProt P35354); assay: Inhibition of COX-2 in human whole blood assessed as reduction in LPS-stimulated prostaglandin E2 production preincubated for 15 mins followed by LPS stimulation and measured after overnight incubation by EIA; type: tissue-based
[4] = target: Prostaglandin G/H synthase 1 (Homo sapiens, UniProt P23219); assay: Inhibition of COX-1 in human whole blood assessed as reduction in calcium ionophore-stimulated thromboxane B2 production preincubated for 30 mins followed by calcium ionophore stimulation and measured after 20 mins by EIA; type: tissue-based
Chain of Prostaglandin G/H synthase 1 (P23219 whole entry): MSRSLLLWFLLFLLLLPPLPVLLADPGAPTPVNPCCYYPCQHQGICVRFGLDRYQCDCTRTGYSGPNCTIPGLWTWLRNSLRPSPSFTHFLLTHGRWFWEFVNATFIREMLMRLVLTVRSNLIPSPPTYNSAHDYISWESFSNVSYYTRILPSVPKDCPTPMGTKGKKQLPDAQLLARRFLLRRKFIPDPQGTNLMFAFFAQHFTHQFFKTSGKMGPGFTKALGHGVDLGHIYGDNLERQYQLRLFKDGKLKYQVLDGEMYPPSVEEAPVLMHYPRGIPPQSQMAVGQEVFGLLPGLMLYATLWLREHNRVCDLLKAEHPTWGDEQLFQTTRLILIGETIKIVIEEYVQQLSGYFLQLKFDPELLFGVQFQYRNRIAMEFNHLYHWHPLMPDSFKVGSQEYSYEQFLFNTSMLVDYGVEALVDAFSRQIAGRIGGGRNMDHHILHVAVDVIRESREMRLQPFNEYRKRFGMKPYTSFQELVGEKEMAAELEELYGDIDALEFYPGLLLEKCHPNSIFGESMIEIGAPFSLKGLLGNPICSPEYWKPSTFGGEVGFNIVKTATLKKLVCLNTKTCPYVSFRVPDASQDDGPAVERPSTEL

[5] = Selectivity ratio of inhibition of COX-1 in human whole blood to Inhibition of 5-lipoxygenase (unknown origin)
[6] = Selectivity ratio of inhibition of COX-2 in human whole blood to Inhibition of 5-lipoxygenase (unknown origin)
L5178Y = assay: Genotoxicity in mouse L5178Y cells by micronucleus Assay; type: toxicity, cell-based
[7] = target: Aryl hydrocarbon receptor (Homo sapiens, UniProt P35869); assay: Agonist activity at AhR in human HepG2 cells assessed as induction of CYP1A1 activity at 0.001 to 30 uM measured after 24 hrs by immunocytochemistry analysis; type: ADME, cell-based; settings: hepg2, 24 h
Bile salt export pump = Bile salt export pump (Homo sapiens, UniProt O95342); assay: Inhibition of recombinant human BSEP expressed in baculovirus infected Sf21 insect cell vesicles assessed as reduction in NBD-taurocholate uptake by fluorescence assay; type: ADME
[8] = Inhibition of phospholipidosis in rat H42EC3 cells assessed as reduction in NBD-PE accumulation by SYTOX orange staining-based high content imaging analysis; type: cell-based
[9] = target: ATP-binding cassette sub-family C member 2 (Rattus norvegicus, UniProt Q63120); assay: Inhibition of Sprague-Dawley rat Mrp2 expressed in baculovirus infected Sf21 insect cell vesicles assessed as reduction in CDF uptake by fluorescence assay
Chain of ATP-binding cassette sub-family C member 2 (Q63120 whole entry): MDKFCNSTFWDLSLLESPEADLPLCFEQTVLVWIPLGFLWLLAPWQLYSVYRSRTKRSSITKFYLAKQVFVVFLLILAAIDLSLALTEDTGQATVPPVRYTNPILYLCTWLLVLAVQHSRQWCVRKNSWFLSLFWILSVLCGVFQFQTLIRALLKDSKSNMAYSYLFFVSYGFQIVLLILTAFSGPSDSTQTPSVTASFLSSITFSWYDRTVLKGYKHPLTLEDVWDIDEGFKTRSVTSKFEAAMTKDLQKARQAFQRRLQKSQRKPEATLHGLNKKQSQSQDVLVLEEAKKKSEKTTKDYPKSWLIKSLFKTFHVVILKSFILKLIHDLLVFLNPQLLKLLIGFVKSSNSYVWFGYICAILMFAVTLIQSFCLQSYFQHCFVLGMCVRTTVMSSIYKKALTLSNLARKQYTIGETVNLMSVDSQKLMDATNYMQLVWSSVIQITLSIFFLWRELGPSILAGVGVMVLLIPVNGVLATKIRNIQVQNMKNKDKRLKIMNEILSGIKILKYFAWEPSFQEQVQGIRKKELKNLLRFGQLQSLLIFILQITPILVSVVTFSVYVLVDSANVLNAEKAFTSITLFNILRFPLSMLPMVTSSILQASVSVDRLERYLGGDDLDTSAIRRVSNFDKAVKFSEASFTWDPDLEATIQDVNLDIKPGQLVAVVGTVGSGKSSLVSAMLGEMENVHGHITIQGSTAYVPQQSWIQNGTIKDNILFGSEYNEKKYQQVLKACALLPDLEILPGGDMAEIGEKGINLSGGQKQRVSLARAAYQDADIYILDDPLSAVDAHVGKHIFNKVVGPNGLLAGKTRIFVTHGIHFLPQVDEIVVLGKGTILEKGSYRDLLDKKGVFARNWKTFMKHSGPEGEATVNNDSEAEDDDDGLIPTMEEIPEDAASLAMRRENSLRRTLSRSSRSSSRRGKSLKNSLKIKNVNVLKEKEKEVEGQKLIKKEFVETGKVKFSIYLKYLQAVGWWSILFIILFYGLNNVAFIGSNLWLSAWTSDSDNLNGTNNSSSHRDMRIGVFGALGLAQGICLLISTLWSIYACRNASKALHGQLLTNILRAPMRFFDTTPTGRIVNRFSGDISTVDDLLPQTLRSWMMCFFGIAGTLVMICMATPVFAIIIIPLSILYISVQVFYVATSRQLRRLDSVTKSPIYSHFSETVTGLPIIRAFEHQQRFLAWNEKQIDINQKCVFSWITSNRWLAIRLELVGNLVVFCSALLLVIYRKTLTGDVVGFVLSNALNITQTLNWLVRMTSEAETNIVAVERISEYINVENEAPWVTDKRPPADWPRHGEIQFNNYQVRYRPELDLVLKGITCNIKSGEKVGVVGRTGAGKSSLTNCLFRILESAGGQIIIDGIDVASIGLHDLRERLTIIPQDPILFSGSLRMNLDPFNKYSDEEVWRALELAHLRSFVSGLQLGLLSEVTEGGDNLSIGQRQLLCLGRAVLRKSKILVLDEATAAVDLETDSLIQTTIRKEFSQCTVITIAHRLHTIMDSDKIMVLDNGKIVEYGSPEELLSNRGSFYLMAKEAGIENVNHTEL

[10] = target: T1, Arachidonate 5-lipoxygenase-activating protein (Homo sapiens, UniProt P20292); assay: Inhibition of [3H]MK0591 binding to human FLAP expressed in […] cell membranes measured after 60 to 80 mins by scintillation counting method
T1 sequence (P20292 whole entry): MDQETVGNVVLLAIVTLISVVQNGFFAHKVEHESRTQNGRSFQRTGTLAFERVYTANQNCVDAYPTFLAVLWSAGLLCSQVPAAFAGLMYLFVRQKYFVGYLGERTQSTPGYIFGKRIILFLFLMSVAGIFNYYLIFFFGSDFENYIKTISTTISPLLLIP

[11] = target: T2, Arachidonate 5-lipoxygenase-activating protein (Homo sapiens) (UniProt P20292); assay: (§1) Inhibition of FLAP in human whole blood assessed as reduction in calcium ionophore-stimulated LTB4 production preincubated for 30 mins followed by calcium ionophore stimulation and measured after 20 mins by EIA; type: tissue-based
T2 sequence (whole entry): T1 sequence (P20292 whole entry)

[12] = target: T1, Arachidonate 5-lipoxygenase-activating protein; assay: as §1; type: tissue-based
[13] = Intrinsic clearance in cryopreserved human hepatocytes assessed as per million cells at 1 uM measured up to 60 mins by LC-MS/MS analysis; type: ADME, cell-based, Hepatocyte; settings: read-out: CLH
[14] = Apparent permeability across apical to basolateral side in human Caco2 cells; settings: Caco-2
[15] = target: Voltage-gated inwardly rectifying potassium channel KCNH2 (Homo sapiens, UniProt Q12809); assay: Inhibition of human ERG by high-throughput electrophysiology assay
[16] = Metabolic stability in human hepatocytes assessed as parent compound remaining; type: ADME, cell-based, Hepatocyte
[17] = Clearance in po or iv dosed Sprague-Dawley rat; type: ADME, organism-based; settings: in vivo
[18] = Volume of distribution at steady state in po or iv dosed Sprague-Dawley rat; type: ADME, organism-based; settings: in vivo, read-out: Vdss
[19] = Half-life in po or iv dosed Sprague-Dawley rat; type: ADME, organism-based; settings: in vivo
[20] = Bioavailability in po dosed Sprague-Dawley rat; type: ADME, organism-based; settings: in vivo
[21] = Protein binding in human plasma assessed as unbound fraction by LC-MS based equilibrium dialysis analysis; type: ADME, cell-free
[22] = Protein binding in Sprague-Dawley rat plasma assessed as unbound fraction by LC-MS based equilibrium dialysis analysis; type: ADME, cell-free
[23] = Oral bioavailability in Beagle dog at 0.1 to 1 umol/kg administered twice daily via gavage for 3 days and measured up to 79 hrs; type: ADME, organism-based, Canis lupus familiaris; settings: in vivo
[24] = Volume of distribution in Beagle dog at 0.004 to 0.1 umol/kg, iv or 0.1 to 1 umol/kg, po via gavage measured up to 79 hrs; type: ADME, organism-based, Canis lupus familiaris; settings: in vivo
[25] = Clearance in Beagle dog at 0.004 to 0.1 umol/kg, iv or 0.1 to 1 umol/kg, po via gavage measured up to 79 hrs; type: ADME, organism-based, Canis lupus familiaris; settings: in vivo
[26] = Half-life in Beagle dog at 0.004 to 0.1 umol/kg, iv or 0.1 to 1 umol/kg, po via gavage measured up to 79 hrs; type: ADME, organism-based, Canis lupus familiaris; settings: in vivo
Canis familiaris = species: Canis familiaris; assay: Ex vivo inhibition of FLAP in Beagle dog assessed as reduction in ionophore-stimulated LTB4 production by EIA; type: functional, organism-based; settings: Canis lupus familiaris
[27] = Inhibition of FLAP in Beagle dog whole blood assessed as reduction in calcium ionophore-stimulated LTB4 production preincubated for 30 mins followed by calcium ionophore stimulation and measured after 20 mins by EIA; type: tissue-based; settings: Canis lupus familiaris
[28] = Ratio of drug level in blood to plasma in human at 10 uM incubated for 30 mins by LC-MS/MS analysis; type: ADME, cell-free
[29] = Drug absorption in Beagle dog at 0.004 to 0.1 umol/kg, iv or 0.1 to 1 umol/kg, po via gavage measured up to 79 hrs; type: ADME, organism-based, Canis lupus familiaris; settings: in vivo
[30] = target: Potassium voltage-gated channel subfamily E member 1 (Homo sapiens, UniProt P15382); assay: Inhibition of human IKs by IonWork electrophysiology method
[31] = target: Potassium voltage-gated channel subfamily A member 5 (Homo sapiens, UniProt P22460); assay: Inhibition of human Kv1.5 by Ion-work electrophysiology assay
[32] = target: Kv channel-interacting protein 2/Potassium voltage-gated channel subfamily D member 3 (Homo sapiens, UniProt Q9UK17+Q9NS61); assay: Inhibition of human Kv4.3/KChIP2 by Ion-work electrophysiology assay; type: protein-complex assay
Chain of Kv channel-interacting protein 2/Potassium voltage-gated channel subfamily D member 3 (Q9UK17 whole entry): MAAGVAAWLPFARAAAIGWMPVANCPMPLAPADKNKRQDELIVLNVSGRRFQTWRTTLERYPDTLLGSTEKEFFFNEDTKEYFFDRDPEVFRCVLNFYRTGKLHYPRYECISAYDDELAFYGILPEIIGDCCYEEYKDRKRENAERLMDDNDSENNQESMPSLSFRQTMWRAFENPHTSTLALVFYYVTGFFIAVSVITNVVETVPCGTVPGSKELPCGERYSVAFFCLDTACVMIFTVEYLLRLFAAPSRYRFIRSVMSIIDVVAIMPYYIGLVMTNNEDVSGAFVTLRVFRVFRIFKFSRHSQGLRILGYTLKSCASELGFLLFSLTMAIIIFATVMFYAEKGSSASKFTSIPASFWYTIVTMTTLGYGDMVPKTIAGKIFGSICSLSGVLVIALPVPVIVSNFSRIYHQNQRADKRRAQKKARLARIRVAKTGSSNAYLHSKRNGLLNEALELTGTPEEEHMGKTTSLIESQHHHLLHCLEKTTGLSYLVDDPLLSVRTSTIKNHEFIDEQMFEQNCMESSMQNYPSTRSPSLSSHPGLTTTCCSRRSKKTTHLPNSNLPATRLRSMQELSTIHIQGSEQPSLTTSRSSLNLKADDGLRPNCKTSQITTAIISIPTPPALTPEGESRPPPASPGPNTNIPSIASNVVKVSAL
Chain of Kv channel-interacting protein 2/Potassium voltage-gated channel subfamily D member 3 (Q9NS61 whole entry): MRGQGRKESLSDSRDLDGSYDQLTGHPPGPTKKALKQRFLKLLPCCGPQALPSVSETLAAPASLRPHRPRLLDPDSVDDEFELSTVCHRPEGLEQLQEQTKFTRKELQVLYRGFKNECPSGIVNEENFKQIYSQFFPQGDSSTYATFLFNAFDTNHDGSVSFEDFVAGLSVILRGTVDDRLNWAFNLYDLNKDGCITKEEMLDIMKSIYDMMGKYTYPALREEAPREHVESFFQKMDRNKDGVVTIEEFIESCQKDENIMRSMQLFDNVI

[33] = target: Potassium/sodium hyperpolarization-activated cyclic nucleotide-gated channel 4 (Homo sapiens, UniProt Q9Y3Q4); assay: Inhibition of human HCN4 by Ion-work electrophysiology assay
[34] = target: Voltage-dependent T-type calcium channel subunit alpha-1H (Homo sapiens) (UniProt O95180); assay: Inhibition of human Cav3.2 by Ion-work electrophysiology assay
[35] = target: Sodium channel protein type 5 subunit alpha (Homo sapiens, UniProt Q14524); assay: Inhibition of human NaV1.5 by Ion-work electrophysiology assay
[36] = Cytotoxicity against human THLE cells incubated for 24 hrs by MTS assay; type: cell-based
[37] = target: Polyunsaturated fatty acid lipoxygenase ALOX12 (Homo sapiens, UniProt P18054); assay: Inhibition of 12-lipoxygenase (unknown origin)
Chain of Polyunsaturated fatty acid lipoxygenase ALOX12 (P18054 whole entry): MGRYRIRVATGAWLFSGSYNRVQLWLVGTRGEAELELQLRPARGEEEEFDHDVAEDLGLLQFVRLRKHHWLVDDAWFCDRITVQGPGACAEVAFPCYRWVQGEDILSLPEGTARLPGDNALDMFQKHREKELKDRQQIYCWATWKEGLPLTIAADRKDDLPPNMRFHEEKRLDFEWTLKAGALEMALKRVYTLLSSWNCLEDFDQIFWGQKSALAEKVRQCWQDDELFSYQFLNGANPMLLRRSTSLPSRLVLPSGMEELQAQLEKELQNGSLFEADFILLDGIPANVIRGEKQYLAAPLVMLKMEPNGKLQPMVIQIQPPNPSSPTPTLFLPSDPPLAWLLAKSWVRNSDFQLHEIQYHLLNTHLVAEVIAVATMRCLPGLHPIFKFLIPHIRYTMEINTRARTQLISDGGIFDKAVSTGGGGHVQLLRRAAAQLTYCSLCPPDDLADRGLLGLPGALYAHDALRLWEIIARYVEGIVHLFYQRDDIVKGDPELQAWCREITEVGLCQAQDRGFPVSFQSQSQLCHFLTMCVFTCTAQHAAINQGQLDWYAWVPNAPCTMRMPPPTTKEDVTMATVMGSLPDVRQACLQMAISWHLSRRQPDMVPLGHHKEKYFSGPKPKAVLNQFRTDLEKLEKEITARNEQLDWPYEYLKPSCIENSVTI

[38] = target: Polyunsaturated fatty acid lipoxygenase ALOX15 (Homo sapiens, UniProt P16050); assay: Inhibition of 15-lipoxygenase (unknown origin)
HepG2 = assay: Induction of mitochondrial impairment in human HepG2 cells incubated for 24 hrs by CellTiter-Glo Luminescent Cell Viability Assay; type: cell-based; settings: hepg2, 24 h
[39] = Genotoxicity in Salmonella typhimurium by Ames test; type: toxicity; settings: salmonella enterica subsp. enterica serovar typhimurium
Procedure, shortened: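 Two-strain Salmonella Ames test, with and without metabolic activation by rat liver S9 fraction; applied to amino pyrazole building blocks present in the series.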

[40] = target: Polyunsaturated fatty acid 5-lipoxygenase (Homo sapiens, UniProt P09917); assay: Inhibition of 5-lipoxygenase (unknown origin)
physchem = settings: phosphate buffer, pH 7.4
Cytochrome P450 2C9 = Cytochrome P450 2C9 (Homo sapiens, UniProt P11712); assay: Inhibition of recombinant human CYP2C9 expressed in Escherichia coli assessed as maximum reduction in metabolite formation using coumarin based substrate by fluorescence assay; type: ADME
hERG (KCNH2) = hERG (KCNH2) (Homo sapiens, UniProt Q12809); assay: Inhibition of human ERG at 10 uM high-throughput electrophysiology assay relative to control
Chain of hERG (KCNH2) (Q12809 whole entry): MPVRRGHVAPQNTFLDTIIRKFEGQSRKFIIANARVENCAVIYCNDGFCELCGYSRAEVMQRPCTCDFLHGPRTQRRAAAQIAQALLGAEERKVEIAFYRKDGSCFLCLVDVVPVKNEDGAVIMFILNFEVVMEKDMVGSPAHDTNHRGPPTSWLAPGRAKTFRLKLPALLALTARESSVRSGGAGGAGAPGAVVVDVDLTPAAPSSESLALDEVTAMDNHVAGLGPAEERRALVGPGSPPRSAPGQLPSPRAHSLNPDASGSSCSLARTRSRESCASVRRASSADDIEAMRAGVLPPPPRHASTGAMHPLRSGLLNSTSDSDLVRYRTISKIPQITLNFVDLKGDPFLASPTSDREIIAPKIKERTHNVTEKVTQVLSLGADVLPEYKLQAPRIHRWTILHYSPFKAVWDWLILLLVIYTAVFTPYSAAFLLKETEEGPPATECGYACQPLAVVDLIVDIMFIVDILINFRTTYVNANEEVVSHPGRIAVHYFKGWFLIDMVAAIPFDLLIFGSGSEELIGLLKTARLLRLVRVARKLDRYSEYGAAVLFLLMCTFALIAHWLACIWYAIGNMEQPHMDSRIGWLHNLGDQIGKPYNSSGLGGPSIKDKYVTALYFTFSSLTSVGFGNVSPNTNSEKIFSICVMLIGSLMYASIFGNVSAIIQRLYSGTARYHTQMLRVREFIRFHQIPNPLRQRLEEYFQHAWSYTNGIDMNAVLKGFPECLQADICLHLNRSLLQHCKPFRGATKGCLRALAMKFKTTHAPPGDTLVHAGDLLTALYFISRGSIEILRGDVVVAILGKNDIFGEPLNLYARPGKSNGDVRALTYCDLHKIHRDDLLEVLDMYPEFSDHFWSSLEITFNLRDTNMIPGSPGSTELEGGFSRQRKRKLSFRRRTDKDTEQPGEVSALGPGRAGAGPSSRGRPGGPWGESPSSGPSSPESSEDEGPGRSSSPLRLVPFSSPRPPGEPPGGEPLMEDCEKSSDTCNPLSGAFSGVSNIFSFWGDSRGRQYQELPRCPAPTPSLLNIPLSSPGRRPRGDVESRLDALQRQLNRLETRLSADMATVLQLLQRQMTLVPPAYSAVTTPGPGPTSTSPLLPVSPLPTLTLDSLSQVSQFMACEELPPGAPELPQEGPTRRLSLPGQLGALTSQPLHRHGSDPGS

Homo sapiens = assay: Suppression of calcium ionophore-stimulated LTB4 production in CAD patient whole blood at 100 mg administered daily during phase 2 study for 12 weeks by ELISA relative to baseline; type: functional
[41] = target: T2, Arachidonate 5-lipoxygenase-activating protein (Homo sapiens); assay: (§2) Inhibition of FLAP in human whole blood assessed as reduction in calcium ionophore-stimulated LTB4 production preincubated for 4 hrs followed by calcium ionophore stimulation and measured after 20 mins by EIA; type: tissue-based
[42] = target: T1, Arachidonate 5-lipoxygenase-activating protein; assay: as §2; type: tissue-based
Cytochrome P450 1A2 = Cytochrome P450 1A2 (Homo sapiens, UniProt P05177); assay: Inhibition of recombinant human CYP1A2 assessed as maximum reduction in metabolite formation using coumarin based substrate by fluorescence assay; type: ADME

Stability [1]: Unstable | logD [2]: 3
SMILES: Cn1cc(NC(=O)[C@@H]2CCCC[C@H]2C(=O)c2ccc(-c3ccn[nH]3)cc2)c(OC(F)F)n1

IC50 (CYP450): > 25100 nM | inhibition (INH) [3]: Not Active | inhibition (INH) [4]: Not Active | Activity [7]: Not Active | inhibition (INH) [9]: Not Active | logD [2]: 3 | IC50 [10]: 63.1 nM | fpIC50 [11]: 8.1 | IC50 [12]: 63.1 nM | hepatocyte CLint at 1 µM [13]: 4 µL/min/1e6 cells | Papp A→B [14]: 20 ×10⁻⁶ cm/s | Stability [16]: 72% | clearance [17]: 6 mL/min/kg | Vd [18]: 0.83 L/kg | half-life [19]: 4.5 h | bioavailability [20]: 47% | fraction unbound [21]: 0.11 | fraction unbound [22]: 0.043 | bioavailability [23]: 51% | Vd [24]: 0.98 L/kg | clearance [25]: 3.33 mL/min/kg | half-life [26]: 3.4 h | IC50 (Canis familiaris): 34 nM | IC50 [27]: 28 nM | blood plasma ratio at 0.5 h, 10 µM [28]: 0.74 | ka [29]: 5.3 h⁻¹ | inhibition (INH) [30]: Not Active | inhibition (INH) [31]: Not Active | inhibition (INH) [32]: Not Active | inhibition (INH) [33]: Not Active | inhibition [34]: inactive | inhibition (INH) [37]: Not Active | inhibition (INH) [38]: Not Active | inhibition (INH) [40]: Not Active | solubility at 24 h (physchem): 225 µM (≈ 91.2 µg/mL)
SMILES: Cc1cc(-c2ccc(C(=O)[C@@H]3CCCC[C@H]3C(=O)Nc3cn(C)nc3C)cc2)n[nH]1
Selectivity ratio [5]: >= 100 | Selectivity ratio [6]: >= 100 | Activity (L5178Y): Non-Toxic | IC50 (Bile salt export pump): 120000 nM | EC50 [8]: 32000 nM | IC50 [15]: > 100000 nM | inhibition (Canis familiaris): Dose-dependent effect | inhibition (INH) [35]: Not Active | Activity [36]: Non-Toxic | Activity (HepG2): Non-Toxic | Activity [39]: Non-Toxic

logD [2]: 3.5 | fpIC50 [11]: 8.5 | IC50 (Cytochrome P450 2C9): 7940 nM | hepatocyte CLint at 1 µM [13]: 6 µL/min/1e6 cells | Papp A→B [14]: 27 ×10⁻⁶ cm/s | solubility at 24 h (physchem): 25 µM (≈ 10.4 µg/mL)
SMILES: Cc1cc(-c2ccc(C(=O)[C@@H]3CCCC[C@H]3C(=O)Nc3cn(C)nc3C#N)cc2)n[nH]1
inhibition at 10 µM (hERG (KCNH2)): 23% | Activity [39]: Non-Toxic

SMILES: C[C@H](C#Cc1ccc(Cc2ccc(F)cc2)s1)N(O)C(N)=O [ATRELEUTON]
inhibition (INH) (Homo sapiens): 80%

logD [2]: 3.2 | IC50 [10]: 15.8 nM | fpIC50 [41]: 8.3 | IC50 [42]: 100 nM | IC50 (Cytochrome P450 1A2): 10000 nM | hepatocyte CLint at 1 µM [13]: 4 µL/min/1e6 cells | Papp A→B [14]: 3 ×10⁻⁶ cm/s | solubility at 24 h (physchem): 111 µM (≈ 54.5 µg/mL)
SMILES: CC(C)(O)CNC(=O)c1cnc(NC(=O)[C@@H]2CCCC[C@H]2C(=O)c2ccc(-c3cc[nH]n3)cc2)cn1 (racemic)
inhibition at 10 µM (hERG (KCNH2)): 22%

logD [2]: 3.5 | IC50 [10]: 10 nM | fpIC50 [11]: 8.5 | IC50 [12]: 63.1 nM
SMILES: Cc1cc(-c2ccc(C(=O)[C@@H]3CCCC[C@H]3C(=O)Nc3cn(C)nc3C(F)F)cc2)n[nH]1
Activity [39]: Toxic
